Assay results reported in ChEMBL document CHEMBL1126566, “Studies on analogues of classical antifolates bearing the naphthoyl group in place of benzoyl in the side chain” (J Med Chem, 1993).

Experiments:
Mus musculus [1] = assay: Antitumor activity against E0771 mammary adenocarcinoma in mice at 12 mg/kg (5 days) was determined and […] at day 10 was reported; assay type: functional
How it was run: (§1)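 E0771 mammary adenocarcinoma implanted in mice, five mice per group. Treatment was given daily for 5 days, starting day 3 after implantation. Tumor volume was calculated as 4/3πr³ and averaged on days 7, 10 and 14. T/C (%) is the treated/control tumor volume. Toxic deaths were recorded.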

Mus musculus [2] = assay: Antitumor activity against E0771 mammary adenocarcinoma in mice at 24 mg/kg(5 days) was determined and […] at day 10 was reported; assay type: functional
Mus musculus [3] = assay: Antitumor activity against E0771 mammary adenocarcinoma in mice at 24 mg/kg(5 days) was determined and tumor volume at day 14 was reported; assay type: functional
How it was run: (§2)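 Mice bearing implanted E0771 mammary adenocarcinoma, five per test group. Dosing was daily for 5 days, starting on day 3 after implantation. Tumor volume (mm³) was calculated as 4/3πr³ and is also expressed as treated/control (%).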

HL-60 = assay: Tested for the ability to inhibit growth in vitro against HL60; assay type: functional, cell-based; conditions: Homo sapiens
L1210 [4] = assay: Tested for the ability to inhibit growth in vitro against L1210; assay type: functional, cell-based; conditions: Mus musculus
CCRF S-180 [5] = assay: Tested for the ability to inhibit growth in vitro against S180; assay type: functional, cell-based; conditions: Mus musculus
Mus musculus [6] = assay: Antitumor activity against E0771 mammary adenocarcinoma in mice at 24 mg/kg(5 days) was determined and […] at day 14 was reported; assay type: functional
Mus musculus [7] = assay: Antitumor activity against E0771 mammary adenocarcinoma in mice at 12 mg/kg (5 days) was determined and […] at day 14 was reported; assay type: functional
CCRF-CEM = assay: Percent inhibition of Folyl-polyglutamate synthase from CCRF-CEM cells; assay type: cell-based; set-up: concentration or dose not given beside the values; conditions: Homo sapiens, dose or concentration not given here
How it was run: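 FPGS was partially purified from CCRF-CEM cells by (NH₄)₂SO₄ fractionation and gel sieving, with no detectable γ-glutamyl hydrolase. Product was separated on DEAE-cellulose. Percent inhibition is reported.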

Mus musculus [8] = assay: Antitumor activity against E0771 mammary adenocarcinoma in mice at 24 mg/kg(5 days) was determined and tumor volume at day 7 was reported; assay type: functional; how it was run: as §2
Mus musculus [9] = assay: Antitumor activity against E0771 mammary adenocarcinoma in mice at 12 mg/kg(5 days) was determined and tumor volume at day 10 was reported; assay type: functional; how it was run: as §2
Dihydrofolate reductase = target: T1, Dihydrofolate reductase (Mus musculus, UniProt P00375); assay: Inhibitory activity of Dihydrofolate reductase in L1210 cells; assay type: cell-based
T1 sequence (P00375 whole entry): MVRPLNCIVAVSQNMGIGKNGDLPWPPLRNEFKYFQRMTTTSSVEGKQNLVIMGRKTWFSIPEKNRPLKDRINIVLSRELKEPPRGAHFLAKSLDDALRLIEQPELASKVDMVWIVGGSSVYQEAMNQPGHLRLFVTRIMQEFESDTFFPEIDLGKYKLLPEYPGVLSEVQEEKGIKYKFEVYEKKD

Mus musculus [10] = assay: Antitumor activity against E0771 mammary adenocarcinoma in mice at 24 mg/kg(5 days) was determined and tumor volume at day 10 was reported; assay type: functional; how it was run: as §2
Mus musculus [11] = assay: Antitumor activity against E0771 mammary adenocarcinoma in mice at 12 mg/kg(5 days) was determined and tumor volume at day 14 was reported; assay type: functional; how it was run: as §2
Mus musculus [12] = assay: Antitumor activity against E0771 mammary adenocarcinoma in mice at 12 mg/kg(5 days) was determined and tumor volume at day 7 was reported; assay type: functional; how it was run: as §2
L1210 [13] = assay: Tested for transport into L1210 cells measured as cell influx; assay type: functional, cell-based, Mus musculus
[14] = Activity relative to saturating aminopterine at 100 uM against CCRF-CEM Folyl-polyglutamate synthetase; assay type: ADME; conditions: human
How it was run: (§3)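 FPGS from CCRF-CEM cells: freeze-thawed lysates fractionated by (NH₄)₂SO₄ (0–40% saturation pellet) and gel sieving, stored at –90 °C in 20% glycerol, free of detectable γ-glutamyl hydrolase. Product was separated on DEAE-cellulose minicolumns. Run in duplicate or triplicate, and each experiment was repeated at least once.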

Mus musculus [15] = assay: Antitumor activity against E0771 mammary adenocarcinoma in mice at 24 mg/kg(5 days) was determined and […] at day 7 was reported; assay type: functional; how it was run: as §1
Mus musculus [16] = assay: Antitumor activity against E0771 mammary adenocarcinoma in mice at 12 mg/kg(5 days) was determined and […] at day 7 was reported; assay type: functional
Mus musculus [17] = assay: Antitumor activity against E0771 mammary adenocarcinoma in mice at 30 mg/kg(5 days) was determined and tumor volume at day 14 was reported; assay type: functional
Mus musculus [18] = assay: Antitumor activity against E0771 mammary adenocarcinoma in mice at 3 mg/kg(5 days) was determined and tumor volume at day 10 was reported; assay type: functional; how it was run: as §2
Mus musculus [19] = assay: Antitumor activity against E0771 mammary adenocarcinoma in mice at 3 mg/kg(5 days) was determined and […] at day 10 was reported; assay type: functional; how it was run: as §1
Mus musculus [20] = assay: Antitumor activity against E0771 mammary adenocarcinoma in mice at 3 mg/kg(5 days) was determined and tumor volume at day 7 was reported; assay type: functional; how it was run: as §2
[21] = tested on: Folyl-polyglutamate synthase; assay: Michaelis-Menten constant was determined against CCRF-CEM Folyl-polyglutamate synthase; assay type: ADME; conditions: human, folylpolyglutamate synthase from CCRF-CEM cells; how it was run: as §3
[22] = target: T2, Folylpolyglutamate synthase, mitochondrial (Mus musculus) (UniProt P48760); assay: Specific activity of L1210 Folyl-polyglutamate synthase
T2 sequence (whole entry): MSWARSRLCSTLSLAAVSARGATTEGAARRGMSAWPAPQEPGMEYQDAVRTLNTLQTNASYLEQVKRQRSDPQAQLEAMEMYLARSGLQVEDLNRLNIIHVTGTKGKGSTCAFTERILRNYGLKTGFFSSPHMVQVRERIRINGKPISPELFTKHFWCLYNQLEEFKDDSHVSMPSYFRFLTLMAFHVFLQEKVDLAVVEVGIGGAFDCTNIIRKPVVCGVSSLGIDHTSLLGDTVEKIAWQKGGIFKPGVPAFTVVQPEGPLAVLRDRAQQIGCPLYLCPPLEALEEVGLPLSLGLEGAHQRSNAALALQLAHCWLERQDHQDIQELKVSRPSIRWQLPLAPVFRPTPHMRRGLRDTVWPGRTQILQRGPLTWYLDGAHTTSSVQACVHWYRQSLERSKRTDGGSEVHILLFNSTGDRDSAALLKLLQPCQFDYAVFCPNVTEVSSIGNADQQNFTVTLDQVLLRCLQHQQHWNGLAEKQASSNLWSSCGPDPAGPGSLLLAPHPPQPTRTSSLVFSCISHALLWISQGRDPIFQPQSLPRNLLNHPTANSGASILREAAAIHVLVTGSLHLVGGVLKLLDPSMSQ
How it was run: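 FPGS from L1210 cells was assayed by [³H]glutamate ligation, like the human enzyme assay. Each folate substrate was at 100 μM, and only specific activity was measured.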

Mus musculus [23] = assay: Antitumor activity against E0771 mammary adenocarcinoma in mice at 3 mg/kg(5 days) was determined and […] at day 7 was reported; assay type: functional; how it was run: as §1
Mus musculus [24] = assay: Antitumor activity against E0771 mammary adenocarcinoma in mice at 6 mg/kg(5 days) was determined and […] at day 10 was reported; assay type: functional; how it was run: as §1
Mus musculus [25] = assay: Antitumor activity against E0771 mammary adenocarcinoma in mice at 100 mg/kg(5 days) was determined and tumor volume at day 14 was reported; assay type: functional; how it was run: as §2
Mus musculus [26] = assay: Antitumor activity against E0771 mammary adenocarcinoma in mice at 100 mg/kg(5 days) was determined and […] at day 14 was reported; assay type: functional
Mus musculus [27] = assay: Antitumor activity against E0771 mammary adenocarcinoma in mice at 30 mg/kg(5 days) was determined and […] at day 14 was reported; assay type: functional
Mus musculus [28] = assay: Antitumor activity against E0771 mammary adenocarcinoma in mice at 6 mg/kg(5 days) was determined and tumor volume at day 7 was reported; assay type: functional; how it was run: as §2
Mus musculus [29] = assay: Antitumor activity against E0771 mammary adenocarcinoma in mice at 6 mg/kg(5 days) was determined and tumor volume at day 10 was reported; assay type: functional; how it was run: as §2
CCRF S-180 [30] = assay: Tested for the ability to inhibit growth in vitro against S180 cells; assay type: functional, cell-based; conditions: Mus musculus
Mus musculus [31] = assay: Antitumor activity against E0771 mammary adenocarcinoma in mice at 6 mg/kg(5 days) was determined and […] at day 7 was reported; assay type: functional; how it was run: as §1

## Cc1c(CN(C)c2ccc(C(=O)NC(CCC(=O)O)C(=O)O)c3ccccc23)cnc2nc(N)nc(N)c12 (configuration not stated)
Mus musculus [1]
  T/C: 53%
Mus musculus [2]
  T/C: 19%
Mus musculus [3]
  Tumor volume: 493 mm**3
HL-60
  IC50: 0.56 nM
L1210 [4]
  IC50: 2.4 nM
CCRF S-180 [5]
  IC50: 2.6 nM
Mus musculus [6]
  T/C: 28%
Mus musculus [7]
  T/C: 60%
CCRF-CEM
  inhibition: 10%
Mus musculus [8]
  Tumor volume: 87 mm**3
Mus musculus [9]
  Tumor volume: 333 mm**3
Dihydrofolate reductase
  Ki: 0.00484 nM
Mus musculus [10]
  Tumor volume: 119 mm**3
Mus musculus [11]
  Tumor volume: 1048 mm**3
Mus musculus [12]
  Tumor volume: 108 mm**3
L1210 [13]
  Ki: 660 nM
[14]
  Relative Vmax: 0.04
Mus musculus [15]
  T/C: 39%
Mus musculus [16]
  T/C: 49%

## CN(Cc1cnc2nc(N)nc(N)c2n1)c1ccc(C(=O)N[C@@H](CCC(=O)O)C(=O)O)cc1 [METHOTREXATE]
HL-60
  IC50: 8.1 nM
Mus musculus [17]
  Tumor volume: 540 mm**3
L1210 [4]
  IC50: 9 nM
Mus musculus [18]
  Tumor volume: 624 mm**3
Mus musculus [19]
  T/C: 100%
Mus musculus [20]
  Tumor volume: 180 mm**3
[21]
  Km: 42 µM
[22]
  Specific activity (pM hr-1 (mg of protein)-1): 0.38
Mus musculus [23]
  T/C: 81%
Mus musculus [24]
  T/C: 30%
Mus musculus [25]
  Tumor volume: 1437 mm**3
Mus musculus [26]
  T/C: 83%
Mus musculus [27]
  T/C: 31%
L1210 [13]
  Ki: 3930 nM
Mus musculus [28]
  Tumor volume: 108 mm**3
Mus musculus [29]
  Tumor volume: 187 mm**3
CCRF S-180 [30]
  IC50: 10 nM
Mus musculus [31]
  T/C: 49%
